Converted amounts (≈) assume the structure as drawn. The source made the active and inactive calls. No cut-off for these calls is given here. Where a SMILES comes first, the peptide text is derived from it. [ ]: non-standard residue; d: D form. The star is where a group is joined. X1 = CC(=O)OC[C@H](CC(C)C)N*; Aib = CC(C)(N)C(=O)O
Columns and labels:
Bacillus subtilis = assay: Antimicrobial activity against Bacillus subtilis ATCC 6633 at 100 ug/disk after 24 hrs by standard disk assay; assay type: functional; settings: ATCC 6633, 24 h, read-out: IZ
Outline: (§1)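 Bacteria grown on nutrient agar at 37 °C. Test plates seeded with 5×10^5 cells per mL. Compound loaded onto 6 mm filter disks placed on the agar. Inhibition zone diameters read after 24 h.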

L1210 [1] = assay: Cytotoxicity against mouse L1210 cells at 100 ug/ml; assay type: functional, cell-based
Brevibacillus brevis = assay: Antimicrobial activity against Bacillus brevis ATCC 9999 at 100 ug/disk after 24 hrs by standard disk assay; assay type: functional; settings: ATCC 9999, 24 h, read-out: IZ; outline: as §1
Micrococcus luteus = assay: Antimicrobial activity against Micrococcus luteus ATCC 21415 at 100 ug/disk after 24 hrs by standard disk assay; assay type: functional; settings: ATCC 21415, 24 h, read-out: IZ; outline: as §1
[2] = Cytotoxicity against human COLO320 cells; assay type: functional, cell-based; settings: COLO 320
Outline: (§2)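 Cells were grown and assayed in RPMI 1640 medium, and the IC50 was reported.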

L1210 [3] = assay: Cytotoxicity against mouse L1210 cells; assay type: functional, cell-based; outline: as §2

| SMILES | zone of inhibition at 100 µg/disc (Bacillus subtilis) | Activity (L1210 [1]) | zone of inhibition at 100 µg/disc (Brevibacillus brevis) | zone of inhibition at 100 µg/disc (Micrococcus luteus) | IC50 [2] | IC50 (L1210 [3]) |
| --- | --- | --- | --- | --- | --- | --- |
| CC(=O)N[C@@H](CC(C)C)C(=O)NC(C)(C)C(=O)N1CCC[C@H]1C(=O)NC(C)(C)C(=O)N[C@@H](CC(C)C)C(=O)NC(C)(C)C(=O)N1CCC[C@H]1C(=O)N[C@@H](C)C(=O)NC(C)(C)C(=O)N1CCC[C@H]1C(=O)N[C@H](C(=O)N[C@H](CO)CC(C)C)C(C)C [CERVININ] | 8 mm | inactive | 7 mm | 15 mm | 80 mg/L (≈ 67.4 µM) |  |
| CC(=O)N[C@@H](CC(C)C)C(=O)NC(C)(C)C(=O)N1CCC[C@H]1C(=O)NC(C)(C)C(=O)N[C@@H](CC(C)C)C(=O)NC(C)(C)C(=O)N1CCC[C@H]1C(=O)N[C@@H](C)C(=O)NC(C)(C)C(=O)N1CCC[C@H]1C(=O)N[C@H](C(=O)N[C@H](COC(C)=O)CC(C)C)C(C)C (Ac-L[Aib]P[Aib]L[Aib]PA[Aib]PV-X1) | 11 mm |  | 10 mm | 16 mm | 40 mg/L (≈ 32.5 µM) | 32 mg/L (≈ 26 µM) |

Reference: ChEMBL document CHEMBL1146514, “New peptaibols from Mycogone cervina” (J Nat Prod, 2004)
